Key:
[1] = organism: Rattus norvegicus; experiment: Hill coefficient for affinity to M1 muscarinic receptor of rat cerebral cortex
[2] = organism: Rattus norvegicus; experiment: Hill coefficient for affinity to M2 muscarinic receptor of rat cerebral cortex
[3] = organism: Rattus norvegicus; experiment: Hill coefficient for affinity to M3 muscarinic receptor of rat cerebral cortex
[4] = organism: Rattus norvegicus; experiment: In vitro potency against muscarinic preparation from rat jejunum.; type: functional
Procedure, shortened: (§1)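 Isolated tissues: guinea pig atria, ileum and trachea, and rat jejunum and bladder. Agonist concentration–response curves were run, with potency expressed as −log EC50. Values are means ± SEM of six to nine experiments.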

[5] = organism: Cavia porcellus; experiment: In vitro potency against muscarinic preparation from guinea pig atria.; type: functional; procedure, shortened: as §1
[6] = organism: Cavia porcellus; experiment: In vitro potency against muscarinic preparation from guinea pig ileum.; type: functional; procedure, shortened: as §1
[7] = organism: Rattus norvegicus; experiment: In vitro potency against muscarinic preparation from rat bladder.; type: functional; procedure, shortened: as §1
[8] = target: T1, Muscarinic acetylcholine receptor M1 (Rattus norvegicus) (UniProt P08482); settings: Cerebral cortex
T1 sequence (whole entry): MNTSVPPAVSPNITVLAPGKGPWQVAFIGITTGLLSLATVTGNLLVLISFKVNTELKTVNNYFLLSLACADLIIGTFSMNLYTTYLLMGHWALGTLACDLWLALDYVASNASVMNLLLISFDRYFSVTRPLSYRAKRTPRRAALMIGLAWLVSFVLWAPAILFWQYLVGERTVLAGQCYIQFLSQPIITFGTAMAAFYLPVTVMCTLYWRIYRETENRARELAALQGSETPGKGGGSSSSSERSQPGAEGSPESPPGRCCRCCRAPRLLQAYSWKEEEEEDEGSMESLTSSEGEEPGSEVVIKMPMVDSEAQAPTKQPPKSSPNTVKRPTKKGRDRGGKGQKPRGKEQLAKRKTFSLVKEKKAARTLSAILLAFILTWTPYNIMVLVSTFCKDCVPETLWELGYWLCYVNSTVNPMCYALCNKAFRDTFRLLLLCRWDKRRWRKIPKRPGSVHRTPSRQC

[9] = organism: Cavia porcellus; experiment: In vitro potency against muscarinic preparation from guinea pig trachea.; type: functional; procedure, shortened: as §1
[10] = organism: Rattus norvegicus; experiment: In vitro potency against muscarinic preparation from rat jejunum; type: functional; procedure, shortened: as §1
[11] = organism: Cavia porcellus; experiment: In vitro potency against muscarinic preparation from guinea pig ileum; type: functional; procedure, shortened: as §1
[12] = organism: Cavia porcellus; experiment: In vitro potency against muscarinic preparation from guinea pig trachea; type: functional; procedure, shortened: as §1
[13] = organism: Cavia porcellus; experiment: In vitro potency against muscarinic preparation from guinea pig atria; type: functional; procedure, shortened: as §1
[14] = target: T1, Muscarinic acetylcholine receptor M1 (Rattus norvegicus); settings: Cerebral cortex; remark: listed apart in the source

| SMILES | nH [1] | nH [2] | nH [3] | EC50 [4] | EC50 [5] | EC50 [6] | EC50 [7] | nH [8] | EC50 [9] | EC50 [10] | EC50 [11] | EC50 [12] | EC50 [13] | nH [14] |
| --- | --- | --- | --- | --- | --- | --- | --- | --- | --- | --- | --- | --- | --- | --- |
| C[C@@H]1O[C@@H](C[N+](C)(C)C)CC1=O.[I-] | 0.74 | 0.58 | 0.92 | 20.4 nM | 5.13 nM | 3.47 nM | 105 nM |  |  |  |  |  |  |  |
| C[C@@H]1O[C@H](C[N+](C)(C)C)C[C@H]1O |  |  |  |  | 20.4 nM | 7.41 nM |  | 1 |  |  |  |  |  |  |
| C[C@H]1O[C@@H](C[N+](C)(C)C)CC1=O.[I-] | 1 | 0.6 | 1 |  | 501 nM | 302 nM | 3550 nM |  | 490 nM |  |  |  |  |  |
| C[C@H]1O[C@H](C[N+](C)(C)C)CC1=O.[I-] | 0.89 | 0.63 | 0.9 | 661 nM | 229 nM | 148 nM | 2000 nM |  |  |  |  |  |  |  |
| C[C@@H]1O[C@H](C[N+](C)(C)C)CC1=O.[I-] | 0.79 | 0.58 | 0.78 |  |  |  |  |  |  | 7.41 nM | 0.794 nM | 1.12 nM | 1.2 nM |  |
| C[C@H]1O[C@@H](C[N+](C)(C)C)C[C@@H]1O |  |  |  |  | 6760 nM | 2400 nM |  |  |  |  |  |  |  | 0.76 |
